Bioassay records from PubChem.
The list is not random: actives were taken first. Their share in the collection is about 2.3%.
TRPC4 agonist: activators of mouse TRPC4 channel, primary screen, Fluo4 calcium, HEK293 TRPC4beta/mu-opioid cells; Short transient receptor potential channel 4 (Mus musculus), Q9QUQ5; Fluo4 calcium fluorescence; stronger effect = higher value; B-score at 10 µM; 310,000 tested, 0.49% active; AID 2237, 2010;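 active = B-score above 5 SD of library B-scores, and initial fluorescence ratio not above library mean plus 5 SD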;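 note: positive B-score marks a calcium rise read as TRPC4 activation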
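Material: HEK293 stable line with TRPC4beta plus mu-opioid receptor; technique: Fluo4 calcium-sensitive dye fluorescence, kinetic, 1 Hz baseline; timing: Fluo4 dye loading 45 min at room temperature, 110 s recording; controls: assay buffer as low control, maximal DAMGO as high control; read-out: integrated baseline-normalised fluorescence ratio, converted to per-well B score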
TRPC6 inh: mouse TRPC6 channel inhibitors, primary screen, cell-based, HEK293, membrane potential dye; Short transient receptor potential channel 6 (Mus musculus), Q61143; ACh-evoked depolarization; stronger effect = lower value; B-score at 10 µM; 310,000 tested, 1.1% active; AID 2553, 2010;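 active = B-score under library mean minus 3 SD, initial fluorescence not abnormally high, positive integrated signal ratio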;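 note: B-score derived from integrated fluorescence ratio over the kinetic read; more negative B-score means stronger inhibition of depolarization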
TRPC4 inh: inhibitors of mouse TRPC4 channel, primary screen, Fluo4 calcium, HEK293 TRPC4beta/mu-opioid cells | AID 2247, 2010 | B-score at 10 µM | DAMGO-evoked Fluo4 calcium flux; stronger effect = lower value | 300,000 tested, 0.39% active;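 active = B-score over 3 SD under the library average, no early fluorescence shift, positive overall ratio signal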
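Signal: kinetic Fluo4 fluorescence imaging of calcium influx. Material: stable TRPC4beta/mu-opioid receptor HEK293 cells. Probe or stimulus: DAMGO in two steps, submaximal then maximal.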
TRPC6 act: mouse TRPC6 channel activators, primary screen, cell-based, HEK293, membrane potential dye | Short transient receptor potential channel 6 (Mus musculus), Q61143 | 310,000 tested, 0.13% active | HEK293-TRPC6 membrane potential dye fluorescence; stronger effect = higher value | B-score at 10 µM;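 active = B-score of the integrated fluorescence ratio above library mean plus 3 SD, and starting fluorescence ratio within library mean plus 5 SD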;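 note: higher score means more depolarization so channel activation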
TRPC4 PAM: positive allosteric modulators of TRPC4, primary screen, cell-based, mouse TRPC4beta, HEK293 mu-opioid, Fluo-4 calcium | Short transient receptor potential channel 4 (Mus musculus), Q9QUQ5 | 310,000 tested, 0.42% active | DAMGO EC20, Fluo-4 Ca2+ flux; stronger effect = higher value | B-score at 10 µM;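 active = B-score of calcium response area above 5 SD of library B-scores, with initial fluorescence ratio within 5 SD of library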
Large screens that a line does not name were inactive.

CCn1cc(CN2CCN(Cc3ccccc3)C(CCO)C2)c2ccccc21 (stereo unspecified)	TRPC4 agonist 58
CN1CCN(NC(=O)c2cccc(Br)c2)CC1	TRPC4 PAM 19
COc1ccc(C(=O)NNC(=S)NC(=O)c2ccc(OC)cc2)cc1	TRPC4 agonist 78
Cc1ccc(NS(=O)(=O)c2ccc(C(=O)N3CC(C)CC(C)C3)cc2)cc1 (stereo unspecified)	TRPC4 agonist 104
CCn1cc(C(=O)O)c(=O)c2cc(F)c(N3CCN(C(=S)NC(=O)c4ccccc4)CC3)cc21	none
COc1ccc(Nc2cc(C)c3c(O)cccc3n2)cc1	TRPC4 inh -5
CCCCC(=O)NC(=S)NNC(=O)c1ccc(Cl)cc1Cl	TRPC4 agonist 165
CC1(/[N+]([O-])=C/c2cccc(Cl)c2)CCCCC1=O (stereo unspecified)	none
COc1ccc(CN(C2CCCCC2C)S(=O)(=O)c2ccc(S(=O)(=O)N(C)C)cc2)cc1OC (stereo unspecified)	TRPC4 PAM 23
COC(=O)CC1(C(=O)OC)Oc2ccc(Br)cc2C(=O)N1c1cc(Cl)c(Cl)cc1Cl (stereo unspecified)	none
O=C(NCc1ccccc1Cl)c1ccc(-c2ccccc2)cc1	none
O=C(CC1C(=O)NCCN1Cc1cccc(Oc2ccccc2)c1)NCCc1ccccn1 (stereo unspecified)	TRPC4 agonist 115
CCCn1c(N2CCN(C)CC2)nc2c1c(=O)[nH]c(=O)n2C	none
CCOc1ccccc1N1CCN(C(=S)NC(=O)C23CC4CC(CC(C4)C2)C3)CC1	none
COc1ccc(/C=C2\Sc3ccc(C(=O)NCc4cccnc4)cc3N(C)C2=O)cc1OC	none
COc1cc(C2N(c3ccc(Cl)c(Cl)c3)C(=O)C3CCCN32)cc(OC)c1OC (stereo unspecified)	TRPC4 agonist 81
Cc1ccc(Oc2ccccc2NC(=O)CSCC(=O)Nc2cc(C)on2)cc1	TRPC4 inh -6
CCOc1cccc(=O)c2c(C)oc(C)c12	none
CCCN(CCC)CCCNC(=O)c1cc2c(=O)[nH]c3ccccc3c2s1	TRPC4 agonist 80
FC(F)(F)c1ccccc1NC(=S)Nc1ccccc1	none
COc1ccc(C2c3ccc(O)cc3Oc3ncn(Cc4ccccc4)c(=N)c32)cc1OC (stereo unspecified)	none
OCCNCc1cc(Br)ccc1OCc1ccc(F)cc1	TRPC4 inh -6
O=C(c1ccccc1F)N1CCN(c2ccccc2)CC1	none
COc1ccc(/C(N)=N/OC(=O)c2ccc(C)c([N+](=O)[O-])c2)cc1	none
CC(NC(=O)C1(S(=O)(=O)c2ccc(Cl)cc2)CC1)c1ccccc1 (stereo unspecified)	none
COc1ccc(-n2c3c(cc(C(=O)NNc4ccccc4)c2=O)C(=O)CC(C)(C)C3)cc1	TRPC4 agonist 70
CC(C)Cc1csc(NC(=O)c2ccccc2Cl)c1C(=O)O	none
CCCc1c(O)nc(SCC(=O)N2CCCCC2)[nH]c1=O	none
N#CCCn1cc(C(=O)Nc2ccc(C(=O)O)cc2)c(-c2cccc(Br)c2)n1	TRPC4 agonist 70
CCc1ccc(/C=C2/SC(=S)N(CCCC(=O)Nc3ccccc3C(=O)O)C2=O)cc1	TRPC4 inh -6
CCn1c(NCc2c[nH]c3ccccc23)nc2ccccc21	TRPC4 inh -8
COc1ccccc1C(C(=O)NC1CCCCC1)N(C(=O)c1csnn1)C1CC1 (stereo unspecified)	none
CCn1cnc2c(oc3ccccc32)c1=O	none
CCc1ccc2[nH]c3nc(SCc4nnc(-c5ccc(C)cc5)o4)nnc3c2c1	none
O=C(Cn1nc(-c2ccc(Cl)cc2)c2ccccc2c1=O)NCC1CCCO1 (stereo unspecified)	none
O=C(CCN1CCCCC1=O)NC1CCCN(Cc2ccc(Cl)cc2)C1 (stereo unspecified)	TRPC4 PAM 14
CC1CCc2c(C(=O)N3CCN(S(=O)(=O)c4cccs4)CC3)csc2C1 (stereo unspecified)	TRPC4 PAM 29
Cc1nc2ccccc2c2oc(C(=O)N3CC(C)CC(C)C3)cc12 (stereo unspecified)	none
CC(C)=CCCC(C)CN1CCC(n2nccc2NC(=O)C2CCCC2)CC1 (stereo unspecified)	TRPC4 inh -5
O=C(O)CCCC(=O)Nc1ccccc1C(=O)N1CCCC1	none
CC(C)CCn1c(Sc2nc3ccccc3o2)nc2c1c(=O)[nH]c(=O)n2C	TRPC4 PAM 17
Cc1ccc(NC(=S)NC(=O)C2CC2)c(C)c1	none
COc1ccc(CNn2c(C)nc3ccccc3c2=O)cc1	none
Cc1ccc(S(=O)(=O)N2CCC(N3CCN(C)CC3)CC2)cc1Cl	TRPC4 PAM 35
Cc1occc1C(=O)NNC(=S)NC(=O)COc1ccc(Cl)cc1Cl	TRPC4 agonist 87
CCn1ncc(/C=N\NC(=O)COc2cc(C)cc(C)c2)c1C	none
Cc1cccn2c(=O)c3cc(S(=O)(=O)c4ccccc4)c(=N)n(Cc4ccco4)c3nc12	TRPC4 PAM 10
CCn1c(N2CCN(S(=O)(=O)c3ccccc3C(F)(F)F)CC2)nc2ccccc21	TRPC4 agonist 119
CC(=O)N(c1ccc(Cl)cc1)c1cn(C(C)=O)c2ccccc12	none
OCCC1CN(Cc2ccccc2-c2ccco2)CCN1Cc1ccccc1 (stereo unspecified)	TRPC4 agonist 113
CCCSc1nc(N)nc(-c2cccs2)c1C#N	TRPC4 inh -6
Cc1cccc(N2N=C(C(=O)N3CC(=O)Nc4ccccc43)CCC2=O)c1	none
COc1cccc(C(=O)N(C)CC2CCN(CCc3cccc(C(F)(F)F)c3)CC2)c1	TRPC4 agonist 109
Cc1ccc(-n2cc(CN3CCC(CO)(Cc4ccccc4)CC3)cn2)cc1	none
O=C(NCc1ccccc1)c1c(Cl)nc(Cl)c(Cl)c1Cl	TRPC4 inh -6
COc1ccc(OC)c(NC(=O)N[C@@H](Cc2ccccc2)C(=O)O)c1	none (no result: TRPC4 inh)
Clc1cccc(C[n+]2cc(-c3ccccc3)n3c2CCC3)c1	TRPC4 inh -6
CC(C)(c1ccccc1)c1ccc(OCCCNCCO)cc1	TRPC4 inh -6
N=c1c2c3c(sc2ncn1CCN1CCOCC1)CCCCC3	none
CCCN1CC(=O)N2C(c3cccc(OC)c3OC)c3[nH]c4ccccc4c3C[C@H]2C1=O (stereo partly specified)	none
Cc1cc(C(=O)NN=C2CCCC2)c2ccccc2n1	none
N=c1c2c3c(sc2ncn1CCCO)CCCC3	none
